Test results as given in ChEMBL document CHEMBL3351896, “Small Molecule that Reverses Dexamethasone Resistance in T-cell Acute Lymphoblastic Leukemia (T-ALL)” (ACS Med Chem Lett, 2014).
The source made the active and inactive calls. The rule behind the calls is not given here.

Columns and labels:
CUTLL1 [1] = experiment: Growth inhibition of human CUTLL1 cells at 50 uM in presence of deferoxamine after 48 hrs by alamar blue assay; type: functional, cell-based
CUTLL1 [2] = experiment: Growth inhibition of human CUTLL1 cells at 50 uM in presence of camptothecin after 48 hrs by alamar blue assay; type: functional, cell-based
CUTLL1 [3] = experiment: Growth inhibition of human CUTLL1 cells at 50 uM in presence of etoposide after 48 hrs by alamar blue assay; type: functional, cell-based
CUTLL1 [4] = experiment: Growth inhibition of human CUTLL1 cells at 50 uM in presence of taxol after 48 hrs by alamar blue assay; type: functional, cell-based
[5] = target: Gamma-secretase (Homo sapiens) (UniProt Q96BI3+Q9NZ42+Q8WW43+P49768+Q92542+P49810); experiment: Inhibition of gamma secretase in human CUTLL1 cells assessed as effect on NOTCH cleavage level at 25 uM in presence of 1 uM dexamethasone after 24 hrs by Western blotting; type: cell-based
Procedure, shortened: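 Western blot of intracellular NOTCH (ICN) in CUTLL1 cells after 24 h exposure to compound alone or with 1 μM dexamethasone. The γ-secretase inhibitor Compound E (100 nM) plus dexamethasone was the reference treatment.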

CUTLL1 [6] = experiment: Growth inhibition of human CUTLL1 cells with high GR expression levels at 50 uM after 48 hrs by alamar blue assay; type: functional, cell-based
Procedure, shortened: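 Human CUTLL1 T-ALL cells engineered to express high (overexpressed) or low (knockdown) glucocorticoid receptor levels. Exposed to compound alone or with 1 μM dexamethasone. Alamar blue growth inhibition read after 48 h.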

CUTLL1 [7] = experiment: Increase in GR expression in human CUTLL1 cells at < 25 uM after 24 hrs by Western blotting method; type: functional, cell-based
CUTLL1 [8] = experiment: Increase in GR expression in human CUTLL1 cells at 25 to 50 uM in presence of 1 uM dexamethasone after 24 hrs by RT-qPCR method; type: functional, cell-based
Procedure, shortened: (§1)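 CUTLL1 cells exposed to compound (25 or 50 μM) alone, with 1 μM dexamethasone, or with dexamethasone plus 1 μM RU486, for 6 or 24 h. GR measured as protein by Western blot and as transcript by RT-qPCR.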

CUTLL1 [9] = experiment: Increase in GR expression in human CUTLL1 cells at 50 uM after 6 hrs by Western blotting method; type: functional, cell-based; procedure, shortened: as §1
CUTLL1 [10] = experiment: Effect on SMAP2 gene expression in human CUTLL1 cells in presence of 1 uM dexamethasone at 30 uM after 24 hrs by microarray method; type: functional, cell-based
Procedure, shortened: (§2)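 Human CUTLL1 T-ALL cells exposed for 24 h to vehicle (DMSO), dexamethasone alone (1 μM), test compound alone (30 μM), or dexamethasone 1 μM plus compound 30 μM, each in triplicate. Expression profiled by microarray. Glucocorticoid-regulated gene sets from ALL patients on glucocorticoid therapy scored by GSEA. Leading-edge genes compared between the combination and dexamethasone alone.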

CUTLL1 [11] = experiment: Effect on DDIT4 gene expression in human CUTLL1 cells in presence of 1 uM dexamethasone at 30 uM after 24 hrs by microarray method; type: functional, cell-based
Procedure, shortened: (§3)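 CUTLL1 T-ALL cells exposed 24 h to vehicle (DMSO), dexamethasone alone (1 μM), test agent alone (30 μM), or dexamethasone (1 μM) plus test agent (30 μM), in triplicate. Expression profiled by microarray. Leading-edge genes from GSEA were compared between the dexamethasone-plus-agent and dexamethasone-alone groups, using glucocorticoid-regulated gene sets from ALL patients on glucocorticoid therapy.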

CUTLL1 [12] = experiment: Effect on APITD1 gene expression in human CUTLL1 cells in presence of 1 uM dexamethasone at 30 uM after 24 hrs by microarray method; type: functional, cell-based; procedure, shortened: as §3
CUTLL1 [13] = experiment: Effect on BRCA1 gene expression in human CUTLL1 cells in presence of 1 uM dexamethasone at 30 uM after 24 hrs by microarray method; type: functional, cell-based; procedure, shortened: as §3
CUTLL1 [14] = experiment: Effect on POLE3 gene expression in human CUTLL1 cells in presence of 1 uM dexamethasone at 30 uM after 24 hrs by microarray method; type: functional, cell-based; procedure, shortened: as §2
CUTLL1 [15] = experiment: Effect on DSCC1 gene expression in human CUTLL1 cells in presence of 1 uM dexamethasone at 30 uM after 24 hrs by microarray method; type: functional, cell-based; procedure, shortened: as §3
CUTLL1 [16] = experiment: Effect on TIPIN gene expression in human CUTLL1 cells in presence of 1 uM dexamethasone at 30 uM after 24 hrs by microarray method; type: functional, cell-based; procedure, shortened: as §2
CUTLL1 [17] = experiment: Effect on HELLS gene expression in human CUTLL1 cells in presence of 1 uM dexamethasone at 30 uM after 24 hrs by microarray method; type: functional, cell-based; procedure, shortened: as §3
CUTLL1 [18] = experiment: Effect on SKP2 gene expression in human CUTLL1 cells in presence of 1 uM dexamethasone at 30 uM after 24 hrs by microarray method; type: functional, cell-based; procedure, shortened: as §2
CUTLL1 [19] = experiment: Effect on CHAF1A gene expression in human CUTLL1 cells in presence of 1 uM dexamethasone at 30 uM after 24 hrs by microarray method; type: functional, cell-based; procedure, shortened: as §3
CUTLL1 [20] = experiment: Effect on ATAD2 gene expression in human CUTLL1 cells in presence of 1 uM dexamethasone at 30 uM after 24 hrs by microarray method; type: functional, cell-based; procedure, shortened: as §3
CUTLL1 [21] = experiment: Effect on USP1 gene expression in human CUTLL1 cells in presence of 1 uM dexamethasone at 30 uM after 24 hrs by microarray method; type: functional, cell-based; procedure, shortened: as §2
CUTLL1 [22] = experiment: Effect on ALYREF gene expression in human CUTLL1 cells in presence of 1 uM dexamethasone at 30 uM after 24 hrs by microarray method; type: functional, cell-based; procedure, shortened: as §3
CUTLL1 [23] = experiment: Effect on MCM4 gene expression in human CUTLL1 cells in presence of 1 uM dexamethasone at 30 uM after 24 hrs by microarray method; type: functional, cell-based; procedure, shortened: as §3
CUTLL1 [24] = experiment: Effect on BTG1 gene expression in human CUTLL1 cells in absence of 1 uM dexamethasone at 30 uM after 24 hrs by microarray method; type: functional, cell-based; procedure, shortened: as §3
CUTLL1 [25] = experiment: Effect on BRCA1 gene expression in human CUTLL1 cells in absence of 1 uM dexamethasone at 30 uM after 24 hrs by microarray method; type: functional, cell-based; procedure, shortened: as §3
CUTLL1 [26] = experiment: Effect on POLE2 gene expression in human CUTLL1 cells in absence of 1 uM dexamethasone at 30 uM after 24 hrs by microarray method; type: functional, cell-based; procedure, shortened: as §2
CUTLL1 [27] = experiment: Effect on CDT1 gene expression in human CUTLL1 cells in absence of 1 uM dexamethasone at 30 uM after 24 hrs by microarray method; type: functional, cell-based; procedure, shortened: as §3
CUTLL1 [28] = experiment: Effect on BCCIP gene expression in human CUTLL1 cells in absence of 1 uM dexamethasone at 30 uM after 24 hrs by microarray method; type: functional, cell-based; procedure, shortened: as §3
CUTLL1 [29] = experiment: Effect on FEN1 gene expression in human CUTLL1 cells in absence of 1 uM dexamethasone at 30 uM after 24 hrs by microarray method; type: functional, cell-based; procedure, shortened: as §3
CUTLL1 [30] = experiment: Effect on NHP2 gene expression in human CUTLL1 cells in absence of 1 uM dexamethasone at 30 uM after 24 hrs by microarray method; type: functional, cell-based; procedure, shortened: as §3
CUTLL1 [31] = experiment: Effect on GINS2 gene expression in human CUTLL1 cells in absence of 1 uM dexamethasone at 30 uM after 24 hrs by microarray method; type: functional, cell-based; procedure, shortened: as §3
CUTLL1 [32] = experiment: Effect on ATAD2 gene expression in human CUTLL1 cells in absence of 1 uM dexamethasone at 30 uM after 24 hrs by microarray method; type: functional, cell-based; procedure, shortened: as §3
CUTLL1 [33] = experiment: Effect on MCM4 gene expression in human CUTLL1 cells in absence of 1 uM dexamethasone at 30 uM after 24 hrs by microarray method; type: functional, cell-based; procedure, shortened: as §3

With `Nc1ncc(-c2ccncc2)c(C2CC2)n1` as the compound, how does the “growth inhibition (GI)” value (CUTLL1 [1]) read?
The value was “inactive”.

And the “growth inhibition (GI)” value (CUTLL1 [2])?
Its value is “inactive”.

What about the “growth inhibition (GI)” value (CUTLL1 [3]) of the same compound?
Its value is “inactive”.

What about the “growth inhibition (GI)” value (CUTLL1 [4]) of the same compound?
Its value is “inactive”.

What about the inhibition [5] of the same compound?
The inhibition was “inactive”.

And the “growth inhibition (GI)” value (CUTLL1 [6])?
Its value is “inactive”.

What about the Activity (CUTLL1 [7]) of the same compound?
Its Activity is “inactive”.

And the Activity (CUTLL1 [8])?
Its Activity is “Active”.

And the Activity (CUTLL1 [9])?
Its Activity is “Active”.

And the Activity (CUTLL1 [10])?
Its Activity is “Active”.

What about the Activity (CUTLL1 [11]) of the same compound?
The Activity was “Active”.

What about the Activity (CUTLL1 [12]) of the same compound?
The Activity was “Active”.

And the Activity (CUTLL1 [13])?
The Activity was “Active”.

And the Activity (CUTLL1 [14])?
The Activity was “Active”.

What about the Activity (CUTLL1 [15]) of the same compound?
Its Activity is “Active”.

What about the Activity (CUTLL1 [16]) of the same compound?
Its Activity is “Active”.

And the Activity (CUTLL1 [17])?
Its Activity is “Active”.

What about the Activity (CUTLL1 [18]) of the same compound?
Its Activity is “Active”.

What about the Activity (CUTLL1 [19]) of the same compound?
The Activity was “Active”.

And the Activity (CUTLL1 [20])?
The Activity was “Active”.

What about the Activity (CUTLL1 [21]) of the same compound?
The Activity was “Active”.

What about the Activity (CUTLL1 [22]) of the same compound?
Its Activity is “Active”.

What about the Activity (CUTLL1 [23]) of the same compound?
Its Activity is “Active”.

What about the Activity (CUTLL1 [24]) of the same compound?
Its Activity is “inactive”.

And the Activity (CUTLL1 [25])?
The Activity was “inactive”.

And the Activity (CUTLL1 [26])?
The Activity was “inactive”.

And the Activity (CUTLL1 [27])?
The Activity was “inactive”.

What about the Activity (CUTLL1 [28]) of the same compound?
The Activity was “inactive”.

What about the Activity (CUTLL1 [29]) of the same compound?
The Activity was “inactive”.

And the Activity (CUTLL1 [30])?
Its Activity is “inactive”.

What about the Activity (CUTLL1 [31]) of the same compound?
Its Activity is “inactive”.

What about the Activity (CUTLL1 [32]) of the same compound?
The Activity was “inactive”.

And the Activity (CUTLL1 [33])?
The Activity was “inactive”.
